# Laboratory results from ChEMBL document CHEMBL1833883, “Synthesis and antiangiogenic activity of new silybin galloyl esters” (J Med Chem, 2011).
# Calls of active or inactive are those of the source. The calls are words filed in the database; no cut-off is given here.
# Experiments:
# HUVEC [1] = assay: Antiangiogenic activity in HUVEC assessed as inhibition of tube formation at 10 uM after 6 hrs by Matrigel assay relative to control; format: functional; conditions: Homo sapiens
# Outline: (§1)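 Roughly 1 × 10⁴ HUVECs plated in EGM on polymerized Matrigel (9 mg/mL), with or without compound; 2-methoxyestradiol 10 μM as positive control. Three images per well taken at 40× magnification. Tube formation scored in a field of about 100 cells as (sprouting×1 + connected×2 + polygons×3)/total cells, and expressed as % of untreated control; p < 0.05 versus control.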
# HUVEC [2] = assay: Antiangiogenic activity in HUVEC assessed as inhibition of tube formation after 6 hrs by Matrigel assay relative to control; format: functional, cell-based; conditions: Homo sapiens; outline: as §1
# HUVEC [3] = assay: Cytotoxicity against HUVEC assessed as cell viability after 16 hrs by MTT assay; format: cell-based; conditions: Homo sapiens
# Outline: (§2)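 Confluent HUVECs on gelatin-coated wells treated with serial dilutions of compound in fresh EGM for 16 h (overnight, 16–20 h). MTT added in medium at 1 mg/mL, 3 h at 37 °C; formazan dissolved in 1% NH₃/DMSO and absorbance read at 540 nm. IC50 reported as mean ± SD of three independent experiments, each run in triplicate.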
# [4] = Cytotoxicity against HUVEC assessed as cell viability at concentration higher than IC50 after 16 hrs by MTT assay; format: cell-based; conditions: human, HUVEC cells; read-out: Activity; outline: as §2
# [5] = Cytotoxicity against HUVEC assessed as cell viability at 100 uM after 16 hrs by MTT assay; format: cell-based; conditions: human, HUVEC cells; read-out: Activity; outline: as §2
# HUVEC [6] = assay: Cytotoxicity against HUVEC by LDH release assay; format: cell-based; conditions: human
# Outline: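 Confluent HUVECs on gelatin-coated wells exposed overnight (16–20 h) to serial dilutions of compound in fresh EGM. Culture medium then sampled to measure LDH leakage.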
# HUVEC [7] = assay: Antiproliferative activity against HUVEC assessed as inhibition of cell growth after 3 days by MTT assay; format: functional, cell-based; conditions: Homo sapiens, 72 h
# Outline: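 4 × 10³ HUVECs incubated with serial dilutions of compound for 3 days. MTT (5 mg/mL, 10 μL) added and incubated 3 h at 37 °C; formazan dissolved in 1% NH₃ in DMSO and read at 540 nm. IC50 reported as mean ± SD of three independent experiments, each run in triplicate.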
# HUVEC [8] = assay: Antiangiogenic activity in HUVEC assessed as inhibition of cell migration after 16 to 20 hrs by wound healing migration assay; format: functional; conditions: Homo sapiens
# Outline: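 HUVECs (passages 2–6, isolated from umbilical cord by collagenase digestion, grown in EGM) as confluent monolayers; one 1-mm cell-free line scratched per well, cells washed twice with PBS, then given fresh EGM with or without compound. Wound photographed at time zero and after overnight (16–20 h) incubation at 37 °C. Minimal inhibitory concentration taken from reoccupation of the wound space.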
# HUVEC [9] = assay: Antiangiogenic activity in HUVEC assessed as inhibition of tube formation at 50 uM after 6 hrs by Matrigel assay; format: functional, cell-based; conditions: Homo sapiens
# HUVEC [10] = assay: Antiangiogenic activity in HUVEC assessed as inhibition of tube formation at 20 uM after 6 hrs by Matrigel assay relative to control; format: functional; conditions: Homo sapiens; outline: as §1
# HUVEC [11] = assay: Antiangiogenic activity in HUVEC assessed as inhibition of tube formation at 30 uM after 6 hrs by Matrigel assay relative to control; format: functional; conditions: Homo sapiens; outline: as §1
# HUVEC [12] = assay: Antiangiogenic activity in HUVEC assessed as inhibition of tube formation after 24 hrs by Matrigel assay; format: functional; conditions: Homo sapiens
# Outline: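 Matrigel (9 mg/mL) polymerized at 37 °C for at least 30 min. About 1 × 10⁴ HUVECs seeded in EGM with or without compound; 2-methoxyestradiol 10 μM as positive control. After 24 h, the minimal inhibitory concentration was taken as the lowest concentration at which no tubular structures formed.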
# HUVEC [13] = assay: Antiangiogenic activity in HUVEC assessed as inhibition of tube formation up to 75 uM after 6 hrs by Matrigel assay; format: functional, cell-based; conditions: Homo sapiens; outline: as §1
# HUVEC [14] = assay: Antiangiogenic activity in HUVEC assessed as inhibition of tube formation at 10 uM after 6 hrs by Matrigel assay; format: functional, cell-based; conditions: Homo sapiens; outline: as §1
# HUVEC [15] = assay: Antiangiogenic activity in HUVEC assessed as inhibition of tube formation at 75 uM after 6 hrs by Matrigel assay; format: functional, cell-based; conditions: Homo sapiens
SMILES,inhibition at 10 µM (HUVEC [1]),inhibition (HUVEC [2]),IC50 (HUVEC [3]),viability at 16 h [4],"viability at 16 h, 100 µM [5]",Activity (HUVEC [6]),IC50 (HUVEC [7]),MIC (HUVEC [8]),inhibition (HUVEC [9]),inhibition at 20 µM (HUVEC [10]),inhibition at 30 µM (HUVEC [11]),MIC (HUVEC [12]),inhibition (HUVEC [13]),inhibition (HUVEC [14]),inhibition (HUVEC [15])
COc1cc([C@@H]2Oc3cc([C@H]4Oc5cc(OC(=O)c6cc(O)c(O)c(O)c6)cc(O)c5C(=O)[C@@H]4O)ccc3O[C@H]2CO)ccc1O,79.9%,Dose-dependent effect,7.85 µM,50%,40%,Non-toxic,4.29 µM,10 µM,Active,,,,,,
COc1cc([C@H]2Oc3cc([C@H]4Oc5cc(O)cc(O)c5C(=O)[C@@H]4O)ccc3O[C@@H]2CO)ccc1O [SILYBIN A],,,62.3 µM,,,Non-toxic,8.83 µM,,,,,,,,
COc1cc(C2Oc3cc([C@H]4Oc5cc(O)cc(O)c5C(=O)[C@@H]4O)ccc3OC2CO)ccc1OC(=O)c1cc(O)c(O)c(O)c1 (some centres undefined),,,35.4 µM,,,Non-toxic,10.3 µM,20 µM,,94.5%,49.5%,60 µM,,,
COc1cc(C2Oc3cc([C@H]4Oc5cc(O)cc(O)c5C(=O)[C@@H]4OC(=O)c4cc(O)c(O)c(O)c4)ccc3OC2CO)ccc1O (some centres undefined),,,65 µM,,,Non-toxic,12.3 µM,50 µM,,,,75 µM,inactive,,
COc1cc2c(cc1O)CC[C@@H]1[C@@H]2CC[C@]2(C)[C@@H](O)CC[C@@H]12,,,,,,,,,,,,,,Active,
COc1cc([C@H]2Oc3cc([C@H]4Oc5cc(OC(=O)c6cc(O)c(O)c(O)c6)cc(O)c5C(=O)[C@@H]4O)ccc3O[C@@H]2CO)ccc1O,79.9%,Dose-dependent effect,17.1 µM,50%,40%,Non-toxic,6.06 µM,10 µM,Active,,,,,,
COc1cc(C2Oc3cc([C@H]4Oc5cc(O)cc(O)c5C(=O)[C@@H]4O)ccc3OC2COC(=O)c2cc(O)c(O)c(O)c2)ccc1O (some centres undefined),,,55 µM,,,Non-toxic,11.6 µM,20 µM,,,,75 µM,,,
COc1cc([C@@H]2Oc3cc([C@H]4Oc5cc(O)cc(O)c5C(=O)[C@@H]4O)ccc3O[C@H]2CO)ccc1O [SILYBIN B],,,60.5 µM,,,Non-toxic,6.49 µM,,,,,,,,
COc1cc(C2Oc3cc([C@H]4Oc5cc(OC(=O)c6cc(O)c(O)c(O)c6)cc(O)c5C(=O)[C@@H]4O)ccc3OC2CO)ccc1O (some centres undefined),79.9%,Dose-dependent effect,9.21 µM,50%,40%,Non-toxic,4.75 µM,10 µM,Active,,,25 µM,,,
COc1cc(C2Oc3cc([C@H]4Oc5cc(O)cc(O)c5C(=O)[C@@H]4O)ccc3OC2CO)ccc1O (mixture of isomers) [SILIBININ],,,72.6 µM,,,Non-toxic,9.99 µM,50 µM,,,,75 µM,,,Active
